Consider 9 compounds from paper PMC9891086 (RSC Advances, 2023).

SMILES strings stand for the structures.

Assay [1] deals with T1, COX-2 (Homo sapiens, UniProt P35354).
T1 sequence (P35354 18-604): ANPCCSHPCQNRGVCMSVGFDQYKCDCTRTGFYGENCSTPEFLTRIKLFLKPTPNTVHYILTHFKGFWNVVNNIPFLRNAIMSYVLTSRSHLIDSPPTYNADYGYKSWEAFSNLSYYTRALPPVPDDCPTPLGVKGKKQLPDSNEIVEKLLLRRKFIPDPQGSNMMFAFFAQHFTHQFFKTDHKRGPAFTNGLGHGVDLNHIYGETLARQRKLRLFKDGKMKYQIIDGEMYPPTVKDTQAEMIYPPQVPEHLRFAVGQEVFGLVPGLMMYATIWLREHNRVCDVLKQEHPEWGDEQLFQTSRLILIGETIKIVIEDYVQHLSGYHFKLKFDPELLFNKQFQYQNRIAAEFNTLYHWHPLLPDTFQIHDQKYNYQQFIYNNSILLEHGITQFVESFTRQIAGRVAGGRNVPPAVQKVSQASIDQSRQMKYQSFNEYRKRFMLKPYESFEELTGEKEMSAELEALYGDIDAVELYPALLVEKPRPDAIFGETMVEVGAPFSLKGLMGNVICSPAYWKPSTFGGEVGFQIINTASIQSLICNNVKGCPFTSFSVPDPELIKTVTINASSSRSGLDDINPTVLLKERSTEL
Description: biochemical.

The subject of assay [2] is HepG2 cells. Description: MTT cytotoxic activity assay against HepG2 cells. Type of assay: cell-based. As to conditions: Homo sapiens, HepG2, 48 h, read-out: IC50 inhibitory effect on HepG2 cells. A digest of the protocol: (§1)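 Cells seeded at 5 × 10^3 per well and grown 24 h, then exposed to a range of test compound concentrations for 48 h. Vehicle control was 0.1% DMSO and the positive control was adriamycin (10 μM). MTT was added from a 5 mg mL−1 stock for 4 h, and formazan was dissolved in DMSO. Viability was read at 490 nm, in three replicates per treatment.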
In general terms: Formazan colour is commonly taken as a measure of viable cells.

The subject of assay [3] is Caco-2 cells. Kind of assay: MTT cytotoxic activity assay against Caco-2 cells. Type of assay: cell-based. The conditions noted are these: Homo sapiens, Caco-2, 48 h, read-out: IC50 inhibitory effect on Caco-2 cells. The method in brief:
as §1

As usually defined, the IC50 is the concentration that gives 50% inhibition. For the compound `O=C1N[C@@H](O)C(O)=C1O` [Compound 23, (S)-3,4,5-trihydroxy-1H-pyrrol-2 (5H)-one], in assay [1], the IC50 is 149 ± 10 µM.
On the same count and under the same terms, the same measure for `CC[C@H](CC[C@@H](C)[C@H]1CC[C@H]2[C@@H]3CC(=O)C4=CC(=O)CC[C@]4(C)[C@H]3CC[C@]12C)C(C)C` [Compound 3, stigmast-4-en-3,6-dione]: 67.9 ± 6.21 µM.
`O=c1cc[nH]c(=O)[nH]1` [Compound 21, uracil]: the concentration for half-maximal inhibition (IC50) is 146 ± 11 µM in assay [1], 78.5 ± 4.41 µM in assay [2] and 86 ± 2.96 µM in assay [3].
In the case of `OCc1ccccc1O[C@@H]1O[C@H](CO)[C@@H](O)[C@H](O)[C@H]1O` [Compound 25, salicin], in assay [1], the IC50 amounted to 162 ± 10 µM.
With `CCCCCCCCC/C=C\CCCCCCCCC(=O)O` [Compound 1, cis-10-eicosaenoic acid], the IC50 in assay [1] worked out at 10.8 ± 0.3 µM; in assay [2], 25 ± 1.08 µM.
`c1cncc([C@@H]2CCCCN2)c1` [Compound 15, anabasine]: half-maximal inhibition in assay [1] (IC50) was put at 150 ± 11 µM.
In assay [1], `Oc1ccccc1CN1CCCC[C@H]1c1cccnc1` [Compound 16, (2S)-N-hydroxybenzylanabasine] came in with an IC50 of 24.2 ± 1.2 µM.
For `COc1cc(O)c(C(C)=O)c(OC)c1` [Compound 5, xanthoxylin], the IC50 in assay [1] came out at 123 ± 10.5 µM; in assay [2] it was 8.21 ± 1.12 µM.
In turn, `N[C@H]1CCC=C[C@H]1C(=O)O` [Compound 14, (1R,6S)-6-aminocyclohex-2-ene-1-carboxylic acid] came in with an IC50 in assay [1] of 19.3 ± 3.58 µM.
